{"source": "ChEMBL document CHEMBL1145965", "about": "“4-Substituted 4-hydroxycyclohexa-2,5-dien-1-ones with selective activities against colon and renal cancer cell lines” (J Med Chem, 2003)", "key": {"[1]": {"test_system": "Hs-578T", "assay": "Concentration of compound that cause 50% cytotoxicity of Hs 578.T breast cancer cell line", "assay_type": "functional", "conditions": "Homo sapiens, read-out: LC50 (the source's name)", "summary_of_the_method": "(§1)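 NCI 60-cell-line panel screen. Each line was seeded in 96-well plates at a density set by its growth characteristics and incubated drug-free for 24 h. Test agents were then added at five 10-fold dilutions, with a top concentration of 100 μM.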"}, "[2]": {"test_system": "NCI/ADR-RES", "assay": "Concentration of compound that cause 50% cytotoxicity of NCI/ADR-RES breast cancer cell line", "assay_type": "functional", "conditions": "Homo sapiens, read-out: LC50 (the source's name)", "summary_of_the_method": "as §1"}, "[3]": {"test_system": "Malme-3M", "assay": "Concentration of compound that cause 50% cytotoxicity of MALME -3M melanoma cell line", "assay_type": "functional", "conditions": "Homo sapiens, read-out: Log LC50 (the source's name) (converted)", "summary_of_the_method": "as §1"}, "[4]": {"test_system": "MCF7", "assay": "Inhibitory activity against MCF-7 mammary carcinoma cell line", "assay_type": "functional, cell-based", "conditions": "Homo sapiens", "summary_of_the_method": "(§2)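 Cells grown in RPMI 1640 with 2 mM L-glutamine and 10% fetal calf serum, 37 °C, 5% CO2. Seeded at 5 × 10³ per well, 24 h adherence, then drug 0.1 nM–100 μM final (n = 8; DMSO stocks, dilutions in medium) for 72 h.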"}, "[5]": {"test_system": "HCC 2998", "assay": "Concentration of compound that cause 50% cytotoxicity of HCC2998 colon cancer cell line", "assay_type": "functional", "conditions": "Homo sapiens, read-out: Log LC50 (the source's name) (converted)", "summary_of_the_method": "as §1"}, "[6]": {"test_system": "RXF 393", "assay": "Concentration of compound that cause 50% cytotoxicity of RXF393 renal cancer cell line", "assay_type": "functional", "conditions": "Homo sapiens, read-out: Log LC50 (the source's name) (converted)", "summary_of_the_method": "as §1"}, "[7]": {"test_system": "NCI-H322M", "assay": "Concentration of compound that cause 50% cytotoxicity of NCI-H322M non small cell lung cancer cell line", "assay_type": "functional", "conditions": "Homo sapiens, read-out: Log LC50 (the source's name) (converted)", "summary_of_the_method": "as §1"}, "[8]": {"test_system": "OVCAR-3", "assay": "Concentration of compound that cause 50% cytotoxicity of OVCAR-3 ovarian cancer cell line", "assay_type": "functional", "conditions": "Homo sapiens, read-out: Log LC50 (the source's name) (converted)", "summary_of_the_method": "as §1"}, "[9]": {"test_system": "HOP-92", "assay": "Concentration of compound that cause 50% cytotoxicity of HOP-92 non small cell lung cancer cell line", "assay_type": "functional", "conditions": "Homo sapiens, read-out: Log LC50 (the source's name) (converted)", "summary_of_the_method": "as §1"}, "[10]": {"test_system": "SNB-75", "assay": "Concentration of compound that cause 50% cytotoxicity of SNB-75 CNS cancer cell line", "assay_type": "functional", "conditions": "Homo sapiens, read-out: Log LC50 (the source's name) (converted)", "summary_of_the_method": "as §1"}, "[11]": {"test_system": "OVCAR-5", "assay": "Concentration of compound that cause 50% cytotoxicity of OVCAR-5 ovarian cancer cell line", "assay_type": "functional", "conditions": "Homo sapiens, read-out: Log LC50 (the source's name) (converted)", "summary_of_the_method": "as §1"}, "[12]": {"test_system": "SK-MEL-28", "assay": "Concentration of compound that cause 50% cytotoxicity of SK-MEL-28 melanoma cell line", "assay_type": "functional", "conditions": "Homo sapiens, read-out: Log LC50 (the source's name) (converted)", "summary_of_the_method": "as §1"}, "[13]": {"test_system": "COLO 205", "assay": "Concentration of compound that cause 50% cytotoxicity of COLO 205 colon cancer cell line", "assay_type": "functional", "conditions": "Homo sapiens, read-out: Log LC50 (the source's name) (converted)", "summary_of_the_method": "as §1"}, "[14]": {"test_system": "KM12", "assay": "Concentration of compound that cause 50% cytotoxicity of KM12 colon cancer cell line", "assay_type": "functional", "conditions": "Homo sapiens, read-out: Log LC50 (the source's name) (converted)", "summary_of_the_method": "as §1"}, "[15]": {"test_system": "HCT-116", "assay": "Inhibitory activity against HCT116 colon cancer cell line", "assay_type": "functional, cell-based", "conditions": "Homo sapiens", "summary_of_the_method": "as §2"}, "[16]": {"test_system": "ACHN", "assay": "Concentration of compound that cause 50% cytotoxicity of ACHN renal cancer cell line", "assay_type": "functional", "conditions": "Homo sapiens, read-out: Log LC50 (the source's name) (converted)", "summary_of_the_method": "as §1"}, "[17]": {"assay": "Inhibitory activity against MDA-468 mammary carcinoma cell line", "assay_type": "functional, cell-based, Homo sapiens", "conditions": "mda-mb-468", "summary_of_the_method": "as §2"}, "[18]": {"test_system": "UACC-62", "assay": "Concentration of compound that cause 50% cytotoxicity of UACC-62 melanoma cell line", "assay_type": "functional", "conditions": "Homo sapiens, read-out: Log LC50 (the source's name) (converted)"}, "[19]": {"test_system": "HCT-116", "assay": "Concentration of compound that cause 50% cytotoxicity of HCT116 colon cancer cell line", "assay_type": "functional", "conditions": "Homo sapiens, read-out: Log LC50 (the source's name) (converted)", "summary_of_the_method": "as §1"}, "[20]": {"test_system": "SN12C", "assay": "Concentration of compound that cause 50% cytotoxicity of SN12C renal cancer cell line", "assay_type": "functional", "conditions": "Homo sapiens, read-out: Log LC50 (the source's name) (converted)", "summary_of_the_method": "as §1"}, "[21]": {"test_system": "MOLT-4", "assay": "Concentration of compound that cause 50% cytotoxicity of MOLT-4 leukemia cell line", "assay_type": "functional", "conditions": "Homo sapiens, read-out: LC50 (the source's name)", "summary_of_the_method": "as §1"}, "[22]": {"test_system": "HL-60", "assay": "Concentration of compound that cause 50% cytotoxicity of HL-60(TB) leukemia cell line", "assay_type": "functional", "conditions": "Homo sapiens, read-out: Log LC50 (the source's name) (converted)", "summary_of_the_method": "as §1"}, "[23]": {"test_system": "SK-MEL-2", "assay": "Concentration of compound that cause 50% cytotoxicity of SK-MEL-2 melanoma cell line", "assay_type": "functional", "conditions": "Homo sapiens, read-out: Log LC50 (the source's name) (converted)", "summary_of_the_method": "as §1"}, "[24]": {"test_system": "LOX IMVI", "assay": "Concentration of compound that cause 50% cytotoxicity of LOX IMVI melanoma cell line", "assay_type": "functional", "conditions": "Homo sapiens, read-out: Log LC50 (the source's name) (converted)", "summary_of_the_method": "as §1"}, "[25]": {"test_system": "OVCAR-8", "assay": "Concentration of compound that cause 50% cytotoxicity of OVCAR-8 ovarian cancer cell line", "assay_type": "functional", "conditions": "Homo sapiens, read-out: Log LC50 (the source's name) (converted)", "summary_of_the_method": "as §1"}, "[26]": {"test_system": "SK-MEL-5", "assay": "Concentration of compound that cause 50% cytotoxicity of SK-MEL-5 melanoma cell line", "assay_type": "functional", "conditions": "Homo sapiens, read-out: Log LC50 (the source's name) (converted)", "summary_of_the_method": "as §1"}, "[27]": {"test_system": "NCI-H23", "assay": "Concentration of compound that cause 50% cytotoxicity of NCI-H23 non small cell lung cancer cell line", "assay_type": "functional", "conditions": "Homo sapiens, read-out: Log LC50 (the source's name) (converted)", "summary_of_the_method": "as §1"}, "[28]": {"test_system": "HCT-116", "assay": "In vitro lethal concentration against most sensitive colon HCT116 cell line", "assay_type": "functional", "conditions": "Homo sapiens, read-out: LC50 (the source's name)"}, "[29]": {"test_system": "SK-OV-3", "assay": "Concentration of compound that cause 50% cytotoxicity of SK-OV-3 ovarian cancer cell line", "assay_type": "functional", "conditions": "Homo sapiens, read-out: Log LC50 (the source's name) (converted)", "summary_of_the_method": "as §1"}, "[30]": {"test_system": "NCI-H226", "assay": "Concentration of compound that cause 50% cytotoxicity of NCI-H226 non small cell lung cancer cell line", "assay_type": "functional", "conditions": "Homo sapiens, read-out: Log LC50 (the source's name) (converted)", "summary_of_the_method": "as §1"}, "[31]": {"test_system": "HT-29", "assay": "Inhibitory activity against HT-29 colon cancer cell line", "assay_type": "functional, cell-based", "conditions": "Homo sapiens", "summary_of_the_method": "as §2"}, "[32]": {"test_system": "SF-295", "assay": "Concentration of compound that cause 50% cytotoxicity of SF-295 CNS cancer cell line", "assay_type": "functional", "conditions": "Homo sapiens, read-out: Log LC50 (the source's name) (converted)", "summary_of_the_method": "as §1"}}}
{"smiles": "O=C1C=CC(O)(c2nc3ccccc3s2)C=C1", "values": [{"measurement": "CC50", "setting": "[1]", "value": "> 4", "unit": "µM"}, {"measurement": "CC50", "setting": "[2]", "value": "> 4", "unit": "µM"}, {"measurement": "CC50", "setting": "[3]", "value": 2.34, "unit": "µM"}, {"measurement": "IC50", "setting": "[4]", "value": 0.35, "unit": "µM"}, {"measurement": "CC50", "setting": "[5]", "value": 0.977, "unit": "µM"}, {"measurement": "CC50", "setting": "[6]", "value": 0.575, "unit": "µM"}, {"measurement": "CC50", "setting": "[7]", "value": 23.4, "unit": "µM"}, {"measurement": "CC50", "setting": "[8]", "value": 2.88, "unit": "µM"}, {"measurement": "CC50", "setting": "[9]", "value": 3.72, "unit": "µM"}, {"measurement": "CC50", "setting": "[10]", "value": 4.68, "unit": "µM"}, {"measurement": "CC50", "setting": "[11]", "value": 1.86, "unit": "µM"}, {"measurement": "CC50", "setting": "[12]", "value": 2.51, "unit": "µM"}, {"measurement": "CC50", "setting": "[13]", "value": 5.13, "unit": "µM"}, {"measurement": "CC50", "setting": "[14]", "value": 4.37, "unit": "µM"}, {"measurement": "IC50", "setting": "[15]", "value": 0.04, "unit": "µM"}, {"measurement": "CC50", "setting": "[16]", "value": 2.75, "unit": "µM"}, {"measurement": "IC50", "setting": "[17]", "value": 0.79, "unit": "µM"}, {"measurement": "CC50", "setting": "[18]", "value": 5.75, "unit": "µM"}, {"measurement": "CC50", "setting": "[19]", "value": 0.468, "unit": "µM"}, {"measurement": "CC50", "setting": "[20]", "value": 1.45, "unit": "µM"}, {"measurement": "CC50", "setting": "[21]", "value": "> 4", "unit": "µM"}, {"measurement": "CC50", "setting": "[22]", "value": 0.741, "unit": "µM"}, {"measurement": "CC50", "setting": "[23]", "value": 7.08, "unit": "µM"}, {"measurement": "CC50", "setting": "[24]", "value": 3.8, "unit": "µM"}, {"measurement": "CC50", "setting": "[25]", "value": 5.01, "unit": "µM"}, {"measurement": "CC50", "setting": "[26]", "value": 24, "unit": "µM"}, {"measurement": "CC50", "setting": "[27]", "value": 5.13, "unit": "µM"}, {"measurement": "CC50", "setting": "[28]", "value": 0.43, "unit": "µM"}, {"measurement": "CC50", "setting": "[29]", "value": 38, "unit": "µM"}, {"measurement": "CC50", "setting": "[30]", "value": 23.4, "unit": "µM"}, {"measurement": "IC50", "setting": "[31]", "value": 0.38, "unit": "µM"}, {"measurement": "CC50", "setting": "[32]", "value": 4.68, "unit": "µM"}]}
